Assays:
[1] = AUC (0 to 72 hrs) in Wistar rat plasma at 15 mg/kg, po by HPLC analysis; format: ADME, organism-based; set-up: dose 15 mg/kg, time < 72 hr, route oral
Outline: (§1)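 Male Wistar rats (180 ± 20 g, n = 6 per group) got one oral dose. Heparinized blood was taken by retro-orbital puncture before dosing and at 0.5–72 h. Plasma was spun at 4000 × g, 4 °C, 10 min, spiked with internal standard and protein-precipitated with acetonitrile. Analysis was reverse-phase C18 HPLC (0.02 mol/L KH2PO4 55%/acetonitrile 45%, 1.0 mL/min). Calibration used 0.1–10 µg/mL, peak-height ratio, weighting concentration^-2.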

[2] = MRT (0 to infinity) in Wistar rat brain at 10 mg/kg, po by HPLC analysis; format: ADME, organism-based
Outline: (§2)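 Male Wistar rats (180 ± 20 g) received a single oral dose of 10, 15 or 30 mg/kg. Tissues were collected at 0, 0.5, 1, 2, 4, 6, 8, 12, 24, 48 and 72 h (n = 6 per point). Samples of 0.25 g were rinsed, then homogenized in saline (0.25 g/1 mL) and centrifuged at 10,000 × g. Supernatant was methanol-extracted, dried under nitrogen at 50 °C and reconstituted in methanol. Analysis was by C18 HPLC (acetonitrile 60% / water 40%, 1.0 mL/min).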

[3] = Cmax in Wistar rat liver at 10 mg/kg, po by HPLC analysis; format: ADME, organism-based; set-up: dose 10 mg/kg, route oral
Outline: (§3)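 Tissue distribution in male Wistar rats given oral 10, 15 or 30 mg/kg; heart, liver, spleen, lung, kidney and brain collected predose and 0.5–72 h post-dose (n = 6 per time). Tissue rinsed in saline, homogenised 0.25 g/1 mL saline, methanol extraction, dried under nitrogen, reconstituted in methanol. Analysis by reverse-phase C18 HPLC, acetonitrile/water 60:40, 1.0 mL/min, ambient temperature.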

[4] = MRT (0 to infinity) in Wistar rat plasma at 30 mg/kg, po by HPLC analysis; format: ADME, organism-based
Outline: (§4)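 Male Wistar rats (180 ± 20 g), 6 per dose group, each given a single oral dose. Blood was drawn by retro-orbital puncture into heparin at predose and at 0.5, 1, 2, 4, 6, 8, 12, 24, 48 and 72 h, then spun at 4000 × g and 4 °C. Plasma with internal standard was acetonitrile-precipitated, filtered and run on reverse-phase C18 HPLC (0.02 mol/L KH2PO4 55% / acetonitrile 45%, 1.0 mL/min). Calibration standards were 0.1–10 µg/mL, fitted by peak-height ratio with 1/conc² weighting.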

[5] = Half life in Wistar rat liver at 10 mg/kg, po by HPLC analysis; format: ADME, organism-based; outline: as §3
[6] = MRT (0 to 72 hrs) in Wistar rat brain at 15 mg/kg, po by HPLC analysis; format: ADME, organism-based; outline: as §3
[7] = Half life in Wistar rat Heart at 30 mg/kg, po by HPLC analysis; format: ADME, organism-based; outline: as §3
[8] = Half life in Wistar rat lung at 30 mg/kg, po by HPLC analysis; format: ADME, organism-based; outline: as §3
[9] = AUC (0 to 72 hrs) in Wistar rat lung at 30 mg/kg, po by HPLC analysis; format: ADME, organism-based; set-up: time < 72 hr, dose 30 mg/kg, route oral
Outline: (§5)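 Wistar rats (180 ± 20 g) were dosed orally at 10, 15 or 30 mg/kg. Heart, liver, spleen, lung, kidney and brain were collected at 0–72 h (n = 6 per point). Tissue was rinsed, blotted and homogenized in saline (0.25 g/1 mL), then spun at 10,000 × g. Supernatant was methanol-extracted, dried under nitrogen at 50 °C, reconstituted in methanol and run on C18 HPLC (acetonitrile 60%/water 40%, 1.0 mL/min).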

[10] = AUC (0 to infinity) in Wistar rat lung at 10 mg/kg, po by HPLC analysis; format: ADME, organism-based; set-up: dose 10 mg/kg, time infinity, route oral; outline: as §5
[11] = AUC (0 to infinity) in Wistar rat lung at 30 mg/kg, po by HPLC analysis; format: ADME, organism-based; set-up: dose 30 mg/kg, route oral, time infinity; outline: as §5
[12] = Tmax in Wistar rat plasma at 10 mg/kg, po by HPLC analysis; format: ADME, organism-based; outline: as §4
[13] = Half life in Wistar rat liver at 15 mg/kg, po by HPLC analysis; format: ADME, organism-based; outline: as §3
[14] = MRT (0 to infinity) in Wistar rat spleen at 15 mg/kg, po by HPLC analysis; format: ADME, organism-based; outline: as §2
[15] = Cmax in Wistar rat kidney at 30 mg/kg, po by HPLC analysis; format: ADME, organism-based; set-up: dose 30 mg/kg, route oral; outline: as §3
[16] = Tmax in Wistar rat liver at 15 mg/kg, po by HPLC analysis; format: ADME, organism-based; outline: as §2
[17] = MRT (0 to 72 hrs) in Wistar rat Heart at 30 mg/kg, po by HPLC analysis; format: ADME, organism-based; outline: as §3
[18] = MRT (0 to infinity) in Wistar rat liver at 15 mg/kg, po by HPLC analysis; format: ADME, organism-based; outline: as §2
[19] = Tmax in Wistar rat liver at 30 mg/kg, po by HPLC analysis; format: ADME, organism-based; outline: as §2
[20] = MRT (0 to 72 hrs) in Wistar rat spleen at 15 mg/kg, po by HPLC analysis; format: ADME, organism-based; outline: as §2
[21] = Tmax in Wistar rat brain at 10 mg/kg, po by HPLC analysis; format: ADME, organism-based; outline: as §2
[22] = Tmax in Wistar rat kidney at 30 mg/kg, po by HPLC analysis; format: ADME, organism-based; outline: as §2
[23] = AUC (0 to infinity) in Wistar rat brain at 10 mg/kg, po by HPLC analysis; format: ADME, organism-based; set-up: dose 10 mg/kg, route oral, time infinity; outline: as §5
[24] = Cmax in Wistar rat plasma at 10 mg/kg, po by HPLC analysis; format: ADME, organism-based; set-up: dose 10 mg/kg, route oral
[25] = MRT (0 to infinity) in Wistar rat kidney at 30 mg/kg, po by HPLC analysis; format: ADME, organism-based; outline: as §2
[26] = AUC (0 to 72 hrs) in Wistar rat spleen at 10 mg/kg, po by HPLC analysis; format: ADME, organism-based; set-up: dose 10 mg/kg, time < 72 hr, route oral; outline: as §5
[27] = MRT (0 to 72 hrs) in Wistar rat lung at 10 mg/kg, po by HPLC analysis; format: ADME, organism-based; outline: as §2
[28] = Half life in Wistar rat plasma at 30 mg/kg, po by HPLC analysis; format: ADME, organism-based
[29] = MRT (0 to 72 hrs) in Wistar rat Heart at 10 mg/kg, po by HPLC analysis; format: ADME, organism-based; outline: as §3
[30] = MRT (0 to 72 hrs) in Wistar rat plasma at 15 mg/kg, po by HPLC analysis; format: ADME, organism-based; outline: as §4
Rattus norvegicus = test: Antihypertensive activity in spontaneous hypertensive rat model assessed as reduction in mean blood pressure at 15 mg/kg, po after 4 hrs; format: functional
Outline: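 Male SHRs (250 ± 20 g) were randomized, 6 per group. Compound was suspended in 0.5% sodium carboxymethyl cellulose and given orally; vehicle-only negative control. Mean blood pressure was calculated as (SBP − DBP)/3 + DBP from systolic and diastolic readings over the time course. Data are mean ± SD, with p < 0.05 taken as significant.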

[31] = AUC (0 to infinity) in Wistar rat plasma at 10 mg/kg, po by HPLC analysis; format: ADME, organism-based; set-up: dose 10 mg/kg, route oral, time infinity; outline: as §1
[32] = Toxicity in ICR mouse assessed as mortality at 1200 mg/kg, ig after 2 weeks; format: organism-based; conditions: in vivo, po
[33] = AUC (0 to infinity) in Wistar rat spleen at 10 mg/kg, po by HPLC analysis; format: ADME, organism-based; set-up: dose 10 mg/kg, time infinity, route oral; outline: as §5

SMILES: CCCCC1=NC2(CCCC2)C(=O)N1Cc1ccc2c(ccn2-c2ccccc2-c2nnn[nH]2)c1
- AUC(0-t) at 72 h [1]: 26500 ng·h/mL
- MRT inf [2]: 8.1 h
- Cmax [3]: 721 ng/mL
- MRT inf [4]: 16.1 h
- half-life [5]: 2.33 h
- MRT last [6]: 11.6 h
- half-life [7]: 20.2 h
- half-life [8]: 2.35 h
- AUC(0-t) at 72 h [9]: 2360 ng·h/mL
- AUC(0-inf) [10]: 745 ng·h/mL
- AUC(0-inf) [11]: 2410 ng·h/mL
- Tmax [12]: 5.67 h
- half-life [13]: 1.8 h
- MRT inf [14]: 13.1 h
- Cmax [15]: 396 ng/mL
- Tmax [16]: 2 h
- MRT last [17]: 16.2 h
- MRT inf [18]: 4.77 h
- Tmax [19]: 4 h
- MRT last [20]: 9.71 h
- Tmax [21]: 6.67 h
- Tmax [22]: 2 h
- AUC(0-inf) [23]: 346 ng·h/mL
- Cmax [24]: 856 ng/mL
- MRT inf [25]: 24.1 h
- AUC(0-t) at 72 h [26]: 9470 ng·h/mL
- MRT last [27]: 10.6 h
- half-life [28]: 9.93 h
- MRT last [29]: 7.68 h
- MRT last [30]: 10.2 h
- Activity (Rattus norvegicus): 40.62 mmHg
- AUC(0-inf) [31]: 6690 ng·h/mL
- mortality at 336 h [32]: 0%
- AUC(0-inf) [33]: 11700 ng·h/mL
